These results are taken from ChEMBL document CHEMBL1821594, “Synthesis and anticancer evaluation of novel 2-cyclopropylimidazo[2,1-b][1,3,4]-thiadiazole derivatives” (2011).

By GI50 is commonly meant the concentration that inhibits growth by half. Higher therefore signals lower sensitivity of the cells. What is called TGI is the concentration at which net growth stops.

The subject of test [1] is M14. Put plainly: Antitumor activity against human M14 cells after 48 hrs by SRB assay. The class given is functional. Particulars: M14, 48 h. The method in brief: (§1)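 Cells grown in RPMI 1640 with 5% FBS and 2 mM L-glutamine and seeded at 5000–40,000 cells/well according to doubling time. They were preincubated 24 h at 37 °C, 5% CO2, then exposed to DMSO-solubilized compound for 48 h. Adherent cells were fixed with cold TCA (10% final), suspension cells with 16% final. Stained with 0.4% SRB; absorbance at 515 nm. Percent growth calculated against time-zero and control plates.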

For test [2], the system named is K562. The test can be described thus: Antitumor activity against human K562 cells after 48 hrs by SRB assay. To be noted: K562, 48 h. The class given is functional. A digest of the protocol: as §1
In general terms: The SRB assay estimates cell density from bound dye.

[3] abbreviates: read-out: LC50 (the source's name).

Take `Clc1ccc(-c2nc3sc(C4CC4)nn3c2Br)cc1`: the GI50 worked out at 7.7 µM in test [1] and 1.79 µM in test [2]. For the same molecule, the TGI in test [1] and in test [2] was above 100 µM throughout. In addition, the CC50 in test [1] (setting [3]) and in test [2] (setting [3]) was above 100 µM each time.
